In brackets after ≈: the same amount, converted by molar mass.
Columns and labels:
[1] = (§1) Cytotoxicity against human PANC1 cells assessed as growth inhibition after 90 hrs by MTT assay; format: cell-based, PANC-1; details: PANC-1 cells
PANC-1 = assay: as §1; format: cell-based; details: panc-1, 90 h
[2] = tested on: Mycobacterium tuberculosis; assay: Antitubercular activity against active Mycobacterium tuberculosis H37Ra ATCC 25177 after 8 days by XTT reduction menadione assay; format: functional; details: H37Ra ATCC 25177, 192 h
Outline: (§2)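 H37Ra was tested by microdilution in 96-well plates, at 30–0.001 μg/mL in one-third dilutions. Each plate carried a rifampicin and isoniazid dilution series as positive controls. Growth was scored by XTT reduction menadione assay (XRMA) and cross-checked by a final absorbance reading at 600 nm.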

THP-1 = assay: (§3) Cytotoxicity against human THP1 cells assessed as growth inhibition after 72 hrs by MTT assay; format: cell-based; details: thp-1, 72 h
[3] = as §3; format: cell-based, THP-1; details: THP-1 cells
[4] = tested on: Mycobacterium tuberculosis; assay: Antitubercular activity against dormant Mycobacterium tuberculosis H37Ra ATCC 25177 infected in human THP1 cells after 12 days by nitrate reductase assay; format: functional; details: H37Ra ATCC 25177, 288 h
[5] = tested on: Mycobacterium tuberculosis; assay: Antitubercular activity against dormant Mycobacterium tuberculosis H37Ra ATCC 25177 after 12 days by XTT reduction menadione assay; format: functional; details: H37Ra ATCC 25177, 288 h; outline: as §2
[6] = tested on: Mycobacterium tuberculosis; assay: Antitubercular activity against active Mycobacterium tuberculosis H37Ra ATCC 25177 infected in human THP1 cells after 8 days by nitrate reductase assay; format: functional; details: H37Ra ATCC 25177, 192 h
[7] = tested on: Mycobacterium tuberculosis; assay: Antitubercular activity against dormant Mycobacterium tuberculosis H37Ra ATCC 25177 at 3 to 30 ug/ml after 12 days by XTT reduction menadione assay; format: functional; set-up: scale not given: the % may be the effect or the level left
HeLa = assay: (§4) Cytotoxicity against human HeLa cells assessed as growth inhibition after 72 hrs by MTT assay; format: cell-based; details: hela, 72 h
[8] = as §4; format: cell-based; details: HeLa cells
[9] = Selectivity index, ratio of GI50 for human THP1 cells to MIC90 for dormant Mycobacterium bovis BCG ATCC 35734; format: toxicity; details: THP-1 cells, read-out: Selectivity Index
[10] = Selectivity index, ratio of GI50 for human PANC1 cells to MIC90 for active Mycobacterium bovis BCG ATCC 35734; format: toxicity; details: PANC-1 cells, read-out: Selectivity Index
[11] = Selectivity index, ratio of GI50 for human PANC1 cells to MIC90 for dormant Mycobacterium bovis BCG ATCC 35734; format: toxicity; details: PANC-1 cells, read-out: Selectivity Index
[12] = Selectivity index, ratio of GI50 for human HeLa cells to MIC90 for active Mycobacterium bovis BCG ATCC 35734; format: toxicity; details: read-out: Selectivity Index
[13] = Selectivity index, ratio of GI50 for human THP1 cells to MIC90 for active Mycobacterium bovis BCG ATCC 35734; format: toxicity; details: THP-1 cells, read-out: Selectivity Index
[14] = Selectivity index, ratio of GI50 for human HeLa cells to MIC90 for dormant Mycobacterium bovis BCG ATCC 35734; format: toxicity; details: read-out: Selectivity Index
[15] = Selectivity index, ratio of GI50 for human THP1 cells to MIC90 for active Mycobacterium tuberculosis H37Ra ATCC 25177; format: toxicity; details: THP-1 cells, read-out: Selectivity Index
[16] = Selectivity index, ratio of GI50 for human THP1 cells to MIC90 for dormant Mycobacterium tuberculosis H37Ra ATCC 25177; format: toxicity; details: THP-1 cells, read-out: Selectivity Index
[17] = Antioxidant activity assessed as DPPH radical scavenging activity after 30 mins by spectrophotometric method; format: functional

| SMILES | GI50 at 90 h [1] [µg/mL] | GI90 (PANC-1) [µg/mL] | MIC90 [2] [µg/mL] | GI90 (THP-1) [µg/mL] | GI50 at 72 h [3] [µg/mL] | MIC90 [4] [µg/mL] | MIC90 [5] [µg/mL] | MIC90 [6] [µg/mL] | Activity [7] [%] | GI90 (HeLa) [µg/mL] | GI50 at 72 h [8] [µg/mL] | selectivity ratio [9] | selectivity ratio [10] | selectivity ratio [11] | selectivity ratio [12] | selectivity ratio [13] | selectivity ratio [14] | selectivity ratio [15] | selectivity ratio [16] | EC50 [17] [µg/mL] |
| --- | --- | --- | --- | --- | --- | --- | --- | --- | --- | --- | --- | --- | --- | --- | --- | --- | --- | --- | --- | --- |
| O=C(CC(=O)c1cc(Cl)ccc1O)c1cc2ccccc2s1 | 8.44 (≈ 25.5 µM) | 26.03 (≈ 78.7 µM) | 3.29 (≈ 9.95 µM) | > 30 | 7.48 (≈ 22.6 µM) | 0.91 (≈ 2.75 µM) | 2.79 (≈ 8.43 µM) | 2.83 (≈ 8.56 µM) | >92 | 8.24 (≈ 24.9 µM) | 4.42 (≈ 13.4 µM) |  |  |  |  |  |  |  |  |  |
| Cc1ccc2oc(-c3cc4ccccc4s3)cc(=O)c2c1 | 12.9 (≈ 44 µM) | 29.75 (≈ 102 µM) | 28.9 (≈ 98.7 µM) | > 100 | > 100 | 2.76 (≈ 9.44 µM) | 30 (≈ 103 µM) | 8.39 (≈ 28.7 µM) |  | 27.8 (≈ 95.1 µM) | 15.6 (≈ 53.2 µM) | > 22 | > 20 | > 20 | > 20 | > 22 | > 20 |  |  |  |
| O=C(CC(=O)c1cc(Br)ccc1O)c1cc2ccccc2s1 | 18.3 (≈ 48.8 µM) | > 30 | 2.87 (≈ 7.65 µM) | > 100 | > 100 | 3.91 (≈ 10.4 µM) | 2.63 (≈ 7.01 µM) | 4.94 (≈ 13.2 µM) | >92 | 20.28 (≈ 54 µM) | 6.75 (≈ 18 µM) |  | > 10 | > 10 |  |  |  |  |  |  |
| Cc1ccc(O)c(C(=O)CC(=O)c2cc3ccccc3s2)c1 | 15.8 (≈ 51 µM) | > 30 |  | > 100 | > 100 |  |  |  |  | > 30 | 7.12 (≈ 22.9 µM) |  |  | > 10 |  |  |  |  |  |  |
| Cc1cc(O)c(C(=O)CC(=O)c2cc3ccccc3s2)cc1Cl | 20.4 (≈ 59 µM) | > 30 |  | > 100 | > 100 |  |  |  |  | > 100 | > 100 | > 22 |  |  |  | > 22 |  |  |  |  |
| Cc1cc2oc(-c3cc4ccccc4s3)cc(=O)c2cc1Cl | > 100 | > 100 | 25.4 (≈ 77.6 µM) | > 100 | > 100 | 2.18 (≈ 6.67 µM) | 24.3 (≈ 74.5 µM) | 7.67 (≈ 23.5 µM) |  | > 30 | 21.2 (≈ 64.9 µM) | > 30 |  |  | > 35 | > 30 | > 35 | > 30 | > 30 |  |
| O=C(CC(=O)c1cc(Cl)cc(Cl)c1O)c1cc2ccccc2s1 | 26.2 (≈ 71.8 µM) | > 30 |  | > 100 | > 100 |  |  |  |  | > 100 | > 100 |  |  | > 10 |  |  |  |  |  |  |
| O=C(CC(=O)c1ccccc1O)c1cc2ccccc2s1 | 7.77 (≈ 26.2 µM) | > 30 | 25.2 (≈ 84.9 µM) | > 100 | > 100 | 1.82 (≈ 6.14 µM) | 2.05 (≈ 6.92 µM) | 2.96 (≈ 9.99 µM) | >92 | > 30 | 7.86 (≈ 26.5 µM) |  |  |  |  |  |  |  |  |  |
| Cc1ccc(C(=O)CC(=O)c2cc3ccccc3s2)c(O)c1 | 9.24 (≈ 29.8 µM) | > 30 | 5.45 (≈ 17.6 µM) | > 100 | > 100 | 2.61 (≈ 8.41 µM) | 4.41 (≈ 14.2 µM) | 25.8 (≈ 83.3 µM) | >92 | > 30 | 23.1 (≈ 74.5 µM) |  |  |  | > 13 |  | > 13 |  |  | 20 (≈ 64.4 µM) |
| NNC(=O)c1ccncc1 [ISONIAZID] |  |  | 0.074 (≈ 0.54 µM) |  |  | 0.075 (≈ 0.547 µM) | 0.075 (≈ 0.547 µM) | 0.05 (≈ 0.365 µM) |  |  |  |  |  |  |  |  |  |  |  |  |
| CC(=O)O[C@H]1C(=O)[C@@]2(C)[C@H]([C@H](OC(=O)c3ccccc3)[C@]3(O)C[C@H](OC(=O)[C@H](O)[C@@H](NC(=O)c4ccccc4)c4ccccc4)C(C)=C1C3(C)C)[C@]1(OC(C)=O)CO[C@@H]1C[C@@H]2O [PACLITAXEL] | 0.127 (≈ 0.149 µM) | 5.715 (≈ 6.69 µM) |  | 5.81 (≈ 6.8 µM) | 0.133 (≈ 0.156 µM) |  |  |  |  | 0.075 (≈ 0.0878 µM) | 0.004 (≈ 0.00468 µM) |  |  |  |  |  |  |  |  |  |
| CO[C@H]1/C=C/O[C@@]2(C)Oc3c(C)c(O)c4c(O)c(c(/C=N/N5CCN(C)CC5)c(O)c4c3C2=O)NC(=O)/C(C)=C\C=C\[C@H](C)[C@H](O)[C@@H](C)[C@@H](O)[C@@H](C)[C@H](OC(C)=O)[C@@H]1C [RIFAMPIN] |  |  | 0.048 (≈ 0.0583 µM) |  |  | 0.8 (≈ 0.972 µM) | 0.043 (≈ 0.0523 µM) | 0.5 (≈ 0.608 µM) |  |  |  |  |  |  |  |  |  |  |  |  |

— ChEMBL document CHEMBL4431374, “Synthesis and Antitubercular Activity of New Benzo[b]thiophenes” (ACS Med Chem Lett, 2016)
